Source: ChEMBL document CHEMBL1123671, “1-Aryl-2-(aminomethyl)cyclopropanecarboxylic acid derivatives. A new series of potential antidepressants” (J Med Chem, 1987)

Legend:
[1] = species: Mus musculus; assay: Percent increase of the diameter of the test pupil (% mydriasis) in comparison with that of the control pupil.; assay type: functional
Outline: (§1)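 One drop (0.1 mL) of a 1% aqueous solution instilled into the left eye of 10 mice; right eye as untreated control. Both pupil diameters measured by ocular micrometer; mean mydriasis given as percent increase of test pupil diameter over control pupil.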

[2] = test system: Mus musculus; assay: Antagonism of tetrabenazine-induced ptosis in mice was evaluated after oral administration; assay type: functional
Outline: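 Mice dosed orally at various doses (highest 30 mg/kg) 30 min before tetrabenazine 40 mg/kg ip. Blepharoptosis scored 0–2 thirty minutes after tetrabenazine. Group score sums expressed as percentage.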

[3] = test system: Mus musculus; assay: Ability to kill 50% of the animals (administered orally), after sublethal dose of yohimbine (25 mg/Kg) when given subcutaneously.; assay type: functional
[4] = Ability to kill 50% of the animals after 24h, when administered perorally; assay type: ADME, organism-based; conditions: mouse, in vivo, po
[5] = test system: Mus musculus; assay: Potentiation of 5-hydroxytryptophan-induced head twitch in mice after oral administration; assay type: functional
[6] = species: Mus musculus; assay: % increase of the diameter of the test pupil (% mydriasis) in comparison with that of the control pupil.; assay type: functional, organism-based; outline: as §1
[7] = test system: Mus musculus; assay: Compound was tested for its ability to kill 50% of the animals after 24h, when administered perorally; assay type: functional; conditions: po

`CCCN(CCC)C(=O)[C@@]1(c2ccccc2)CC1CN.O=C(O)C(=O)O` (stereo not given in full) gave a Mydriasis [1] of 27%, an ED50 [2] of 5.5 mg/kg and an ED50 [3] of 9 mg/kg. The LD50 at 24 h [4] was 100 mg/kg.

In the case of `CC(C)OC(=O)[C@@]1(c2ccccc2)CC1CN.Cl` (stereo not given in full), the Mydriasis [1] was 20%, the ED50 [3] was 18 mg/kg and the LD50 at 24 h [4] was 100 mg/kg. It also gave an ED50 [5] of 54 mg/kg.

For `CC(C)N(C(=O)[C@@]1(c2ccccc2)CC1CN)C(C)C.Cl` (stereo not given in full), the Mydriasis [6] was “Not significant”, the ED50 [2] was 30 mg/kg and the ED50 [3] was 15 mg/kg. The LD50 at 24 h [4] was 100 mg/kg and the ED50 [5] was > 30 mg/kg.

With `COC(=O)[C@@]1(c2ccccc2)CC1CN(C)C.Cl` (stereo not given in full) the Mydriasis [1] was 60%, the ED50 [2] was 30 mg/kg and the ED50 [3] was 29 mg/kg. The LD50 at 24 h [4] was 750 mg/kg.

With `CCOC(=O)[C@@]1(c2ccc(OC)cc2)CC1CN(C)C.Cl` (stereo not given in full) the Mydriasis [1] was 38%, the ED50 [3] was > 30 mg/kg and the LD50 at 24 h [4] was 562 mg/kg.

In the case of `Cl.NCC1C[C@@]1(C(=O)O)c1ccccc1` (stereo not given in full), the Mydriasis [6] was “Not significant”, the ED50 [2] was > 30 mg/kg and the ED50 [3] was > 100 mg/kg. The LD50 at 24 h [4] was > 1000 mg/kg and the ED50 [5] was > 100 mg/kg.

In the case of `CCN(CC)C(=O)[C@]1(c2cccc(Cl)c2)CC1CN.Cl` (stereo not given in full), the Mydriasis [6] was “Not significant”, the ED50 [2] was 0.9 mg/kg and the ED50 [3] was 3 mg/kg. The LD50 at 24 h [4] was 100 mg/kg and the ED50 [5] was > 10 mg/kg.

Compound `NCC1C[C@@]1(C(=O)N1CCCC1)c1ccccc1.O=C(O)C(=O)O` (stereo not given in full) has a Mydriasis [1] of 12%, an ED50 [2] of 20 mg/kg and an ED50 [3] of 48 mg/kg. For the same compound, the LD50 at 24 h [4] was 562 mg/kg and the ED50 [5] was > 100 mg/kg.

For `CCOC(=O)[C@@]1(c2ccccc2)CC1CN(CCO)CCO.O=C(O)/C=C\C(=O)O` (stereo not given in full), the Mydriasis [6] was “Not significant”, the ED50 [3] was > 100 mg/kg and the LD50 at 24 h [4] was > 1000 mg/kg.

With `CC(C)OC(=O)[C@@]1(c2ccccc2)CC1CN(C)C.Cl` (stereo not given in full) the Mydriasis [1] was 73%, the ED50 [2] was 7 mg/kg and the ED50 [3] was 18 mg/kg. It also gave an LD50 at 24 h [4] of 422 mg/kg.

Compound `CCN(CC)C(=O)[C@]1(c2ccc(Cl)cc2)CC1CN.Cl` (stereo not given in full) has a Mydriasis [1] of 11%, an ED50 [2] of 9 mg/kg and an ED50 [3] of 3 mg/kg. For the same compound, the LD50 at 24 h [4] was 422 mg/kg and the ED50 [5] was > 100 mg/kg.

For `CCCCCCN(CCCCCC)C(=O)[C@@]1(c2ccccc2)CC1CN.O=C(O)C(=O)O` (stereo not given in full), the Mydriasis [6] was “Not significant”, the ED50 [2] was > 30 mg/kg and the LD50 [7] was > 1000 mg/kg. For the same compound, the ED50 [3] was > 100 mg/kg and the ED50 [5] was > 1000 mg/kg.

With `CCOC(=O)[C@@]1(c2ccccc2)CC1CNCc1ccccc1.Cl` (stereo not given in full) the Mydriasis [1] was 16%, the ED50 [3] was > 30 mg/kg and the LD50 at 24 h [4] was 316 mg/kg.

Work on `CCOC(=O)[C@@]1(c2ccccc2)CC1CN(C)C.Cl` (stereo not given in full) yielded a Mydriasis [1] of 40%, an ED50 [2] of 1.4 mg/kg and an ED50 [3] of 10 mg/kg. The LD50 at 24 h [4] was > 1000 mg/kg.

For `CCOC(=O)[C@@]1(c2ccccc2)CC1CN(C)CCc1ccccc1.Cl` (stereo not given in full), the Mydriasis [1] was 30%, the ED50 [2] was > 30 mg/kg and the ED50 [3] was 15 mg/kg. For the same compound, the LD50 at 24 h [4] was 1000 mg/kg and the ED50 [5] was > 30 mg/kg.

With `CCN(CC)C(=O)[C@]1(c2ccccc2)C[C@H]1CN.Cl` the Mydriasis [6] was “Not significant”, the ED50 [2] was 0.5 mg/kg and the ED50 [3] was 0.5 mg/kg. The LD50 at 24 h [4] was 237 mg/kg and the ED50 [5] was > 100 mg/kg.

With `CC(C)OC(=O)[C@@]1(c2ccc(Cl)cc2)CC1CN.Cl` (stereo not given in full) the Mydriasis [1] was 23%, the ED50 [2] was 8 mg/kg and the ED50 [3] was 2 mg/kg. For the same compound, the LD50 at 24 h [4] was 255 mg/kg and the ED50 [5] was 50 mg/kg.

With `CCN(CC)C(=O)[C@@]1(c2ccccc2)CC1CNC.O=C(O)C(=O)O` (stereo not given in full) the Mydriasis [6] was “Not significant”, the ED50 [2] was 13 mg/kg and the ED50 [3] was 4 mg/kg. The LD50 at 24 h [4] was 316 mg/kg and the ED50 [5] was > 100 mg/kg.

With `CCN(CC)C(=O)[C@]1(c2ccccc2)C[C@@H]1CN.Cl` [1R,2S-MILNACIPRAN HYDROCHLORIDE] the Mydriasis [6] was “Not significant”, the ED50 [2] was > 30 mg/kg and the ED50 [3] was > 100 mg/kg. The LD50 at 24 h [4] was 562 mg/kg and the ED50 [5] was > 100 mg/kg.

Compound `CCOC(=O)[C@@]1(c2ccc(Cl)cc2)CC1CN(C)C.Cl` (stereo not given in full) has a Mydriasis [1] of 24%, an ED50 [2] of 6 mg/kg and an ED50 [3] of 2 mg/kg. For the same compound, the LD50 at 24 h [4] was 422 mg/kg and the ED50 [5] was 35 mg/kg.

Work on `CCCOC(=O)[C@@]1(c2ccccc2)CC1CN(C)C.O=C(O)/C=C/C(=O)O` (stereo not given in full) yielded a Mydriasis [1] of 55%, an ED50 [2] of 30 mg/kg and an ED50 [3] of 25 mg/kg. For the same compound, the LD50 at 24 h [4] was 562 mg/kg and the ED50 [5] was > 100 mg/kg.

With `CCOC(=O)[C@@]1(c2ccccc2)CC1CN1CCCC1.Cl` (stereo not given in full) the Mydriasis [1] was 53%, the ED50 [3] was > 100 mg/kg and the LD50 at 24 h [4] was 562 mg/kg.

With `CCOC(=O)[C@@]1(c2ccccc2)CC1CN(C(C)C)C(C)C.O=C(O)/C=C\C(=O)O` (stereo not given in full) the Mydriasis [1] was 49%, the ED50 [3] was 70 mg/kg and the LD50 at 24 h [4] was 750 mg/kg.

With `CCCCN(CCCC)C(=O)[C@@]1(c2ccccc2)CC1CN.O=C(O)C(=O)O` (stereo not given in full) the Mydriasis [6] was “Not significant”, the ED50 [2] was > 30 mg/kg and the ED50 [3] was > 100 mg/kg. For the same compound, the LD50 at 24 h [4] was 562 mg/kg and the ED50 [5] was > 100 mg/kg.

`CN(C)CCCN1c2ccccc2CCc2ccccc21` [IMIPRAMINE] showed a Mydriasis [1] of 61%, an ED50 [2] of 5 mg/kg and an ED50 [3] of 7 mg/kg. It also gave an ED50 [5] of 60 mg/kg.

In the case of `CCN(CC)C(=O)[C@]1(c2ccc(F)cc2)CC1CN.Cl` (stereo not given in full), the Mydriasis [6] was “Not significant”, the ED50 [2] was 10 mg/kg and the ED50 [3] was 5 mg/kg. For the same compound, the LD50 at 24 h [4] was 422 mg/kg and the ED50 [5] was 50 mg/kg.

In the case of `CCOC(=O)[C@@]1(c2ccccc2)CC1CN(C)CCO.O=C(O)/C=C/C(=O)O` (stereo not given in full), the Mydriasis [1] was 23%, the ED50 [3] was 56 mg/kg and the LD50 at 24 h [4] was > 1000 mg/kg.

In the case of `Cc1ccc([C@]2(C(=O)OC(C)C)CC2CN)cc1.Cl` (stereo not given in full), the Mydriasis [6] was “Not significant”, the ED50 [2] was 17 mg/kg and the ED50 [3] was 30 mg/kg. For the same compound, the LD50 at 24 h [4] was 1000 mg/kg and the ED50 [5] was 100 mg/kg.

`CCOC(=O)[C@@]1(c2ccc(F)cc2)CC1CN(C)C.Cl` (stereo not given in full) gave a Mydriasis [1] of 76%, an ED50 [2] of 8 mg/kg and an ED50 [3] of 12 mg/kg. The LD50 at 24 h [4] was 562 mg/kg.

In the case of `CCNC(=O)[C@@]1(c2ccccc2)CC1CN.O=C(O)C(=O)O` (stereo not given in full), the Mydriasis [6] was “Not significant”, the ED50 [2] was > 30 mg/kg and the ED50 [3] was 19 mg/kg. For the same compound, the LD50 at 24 h [4] was 316 mg/kg and the ED50 [5] was > 100 mg/kg.

In the case of `CN(C)CCCN1c2ccccc2CCc2ccc(Cl)cc21` [CLOMIPRAMINE], the Mydriasis [1] was 38%, the ED50 [2] was 9 mg/kg and the ED50 [3] was 5 mg/kg. For the same compound, the LD50 at 24 h [4] was 556 mg/kg and the ED50 [5] was 37 mg/kg.

Work on `CCOC(=O)[C@@]1(c2ccccc2)CC1CN.Cl` (stereo not given in full) yielded a Mydriasis [1] of 33%, an ED50 [2] of 30 mg/kg and an ED50 [3] of 100 mg/kg. It also gave an LD50 at 24 h [4] of 316 mg/kg and an ED50 [5] of 73 mg/kg.

Compound `CCCCN(C)CC1C[C@@]1(C(=O)OCC)c1ccccc1.Cl` (stereo not given in full) has a Mydriasis [1] of 61%, an ED50 [3] of 27 mg/kg and an LD50 at 24 h [4] of 255 mg/kg.

Compound `C=CCOC(=O)[C@@]1(c2ccccc2)CC1CN(C)C.O=C(O)/C=C/C(=O)O` (stereo not given in full) has a Mydriasis [1] of 44%, an ED50 [3] of 16 mg/kg and an LD50 at 24 h [4] of 1000 mg/kg.

For `CNCCCN1c2ccccc2CCc2ccccc21` [DESIPRAMINE], the Mydriasis [1] was 46%, the ED50 [2] was 3 mg/kg and the ED50 [3] was 2 mg/kg. For the same compound, the LD50 at 24 h [4] was 572 mg/kg and the ED50 [5] was > 100 mg/kg.

Work on `CCOC(=O)[C@@]1(c2ccccc2)CC1CNC.Cl` (stereo not given in full) yielded a Mydriasis [1] of 62%, an ED50 [3] of 30 mg/kg and an LD50 at 24 h [4] of 562 mg/kg.
